{"source": "paper PMC10416317", "about": "(Journal of medicinal chemistry, 2023)", "key": {"[1]": {"system": "acute kidney injury", "experiment": "Ischemia/reperfusion-induced AKI model in mice", "assay_type": "in vivo", "conditions": "mouse I/R AKI"}, "[2]": {"target": "AKR1B1 (Mus musculus, UniProt P45376)", "experiment": "Methylglyoxylate-metabolizing", "assay_type": "in vivo", "conditions": "i.p. 120 mg/kg, 18h"}, "[3]": {"target": "T1, SCoR2 (Mus musculus, UniProt Q9JII6)", "T1 sequence (Q9JII6 1-325)": "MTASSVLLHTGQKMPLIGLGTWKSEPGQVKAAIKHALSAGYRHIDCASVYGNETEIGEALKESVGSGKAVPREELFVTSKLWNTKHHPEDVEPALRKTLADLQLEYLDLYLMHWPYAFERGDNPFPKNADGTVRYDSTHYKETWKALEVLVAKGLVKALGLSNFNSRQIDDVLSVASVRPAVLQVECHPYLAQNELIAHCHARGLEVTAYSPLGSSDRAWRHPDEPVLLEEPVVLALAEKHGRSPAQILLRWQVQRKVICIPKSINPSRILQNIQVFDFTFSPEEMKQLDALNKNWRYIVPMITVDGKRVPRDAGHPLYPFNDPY", "assay_type": "in vivo", "conditions": "i.p. 120 mg/kg, 18h", "summary_of_the_method": "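Mice received test compound 120 mg/kg i.p. (vehicle DMSO); liver, lung, heart, brain and spleen were harvested 18 h later. Tissues were homogenized in 50 mM phosphate pH 7.0, 150 mM NaCl, 100 μM EDTA/DTPA, clarified at 20,000xg, 4°C, and protein measured by BCA. Lysate started reactions with 200 μM SNO-CoA and 100 μM NADPH in phosphate/EDTA/DTPA buffer; 2 min; triplicate; n≥3.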"}, "[4]": {"target": "AKR1B1 (Homo sapiens, UniProt P15121)", "experiment": "Inhibition of methylglyoxylate-metabolizing activity of purified AKR1B1", "assay_type": "biochemical", "conditions": "ratio of IC50 values"}, "[5]": {"target": "T1, SCoR2", "experiment": "SNO-CoA-metabolizing activity in kidneys of treated mice", "assay_type": "in vivo", "summary_of_the_method": "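Mice got test compound i.p. with DMSO vehicle or were fed compound-containing diet; SCoR2-knockout mice served as comparators. Kidneys were taken 18 h after a single 20–120 mg/kg dose, or 24 h after I/R surgery done 18 h post-dose. Tissue was homogenized in 50 mM phosphate pH 7.0, 150 mM NaCl, 100 μM EDTA/DTPA, then clarified (20,000xg, 4°C) and BCA-normalized. Lysate started reactions with 200 μM SNO-CoA and 100 μM NADPH; 2 min, triplicate.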"}, "[6]": {"target": "T2, SCoR2 (Homo sapiens, UniProt P14550)", "T2 sequence (P14550 1-325)": "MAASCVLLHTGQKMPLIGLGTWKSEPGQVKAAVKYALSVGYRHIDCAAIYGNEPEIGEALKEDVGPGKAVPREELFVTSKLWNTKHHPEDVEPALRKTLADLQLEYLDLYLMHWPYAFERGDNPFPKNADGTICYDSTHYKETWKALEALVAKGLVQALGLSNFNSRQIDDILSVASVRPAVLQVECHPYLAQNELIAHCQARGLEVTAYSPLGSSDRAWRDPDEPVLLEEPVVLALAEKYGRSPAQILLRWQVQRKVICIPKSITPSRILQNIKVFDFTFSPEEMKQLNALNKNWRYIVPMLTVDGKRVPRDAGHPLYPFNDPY", "experiment": "Differential scanning fluorimetry", "assay_type": "binding", "conditions": "5 μM SCoR2, 250 μM compound; SCoR2 alone 48.3 (buffer), 48.0 (1% DMSO)"}, "[7]": {"target": "T3, SCoR2 (AKR1A1) (Homo sapiens, UniProt P14550)", "T3 sequence (P14550 1-325)": "T2 sequence (P14550 1-325)", "experiment": "Inhibition of DL-glyceraldehyde-metabolizing activity of purified SCoR2", "assay_type": "biochemical", "conditions": "DL-glyceraldehyde as substrate, in vitro", "summary_of_the_method": "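Initial screen with recombinant human SCoR2 (C-terminal His tag, expressed in E. coli, Ni-NTA purified). The 1 ml cuvette held 20 nM SCoR2, 3 mM DL-glyceraldehyde and varying inhibitor in 50 mM phosphate pH 7.0. NADPH (100 μM) started the reaction, which ran 2 min. NADPH consumption slope was read spectrophotometrically and IC50 was obtained by curve fitting.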"}, "[8]": {"conditions": "diet with 125 mg/kg diet for 3 weeks or 12 weeks"}, "[9]": {"conditions": "20 mg/kg i.p. 18 h before surgery, 24 h post-surgery"}}}
{"smiles": "O=C1NC(=O)C2(N1)c1ccccc1-c1ccc(C3CC3)cc12", "note": "(centres unmarked) [5-1]", "values": [{"measurement": "Protection against AKI", "setting": "[1]; 120 mg/kg i.p. 18 h before surgery", "value": "protected against AKI"}, {"measurement": "Activity of kidney AKR1B1", "setting": "[2]", "value": "did not inhibit"}, {"measurement": "Activity of SCoR2 in brain", "setting": "[3]", "value": "not in brain"}, {"measurement": "Activity of SCoR2 in heart", "setting": "[3]", "value": "inhibited"}, {"measurement": "Activity of SCoR2 in liver", "setting": "[3]", "value": "inhibited"}, {"measurement": "Activity of SCoR2 in lung", "setting": "[3]", "value": "inhibited"}, {"measurement": "Activity of SCoR2 in spleen", "setting": "[3]", "value": "inhibited"}]}
{"smiles": "O=C1NC(=O)C2(N1)c1cc(F)ccc1-c1ccc(F)cc12", "note": "[Imirestat, imirestat]", "values": [{"measurement": "Times more potent at AKR1B1 (vs SCoR2)", "setting": "[4]", "value": 1.2}, {"measurement": "SNO-CoA-metabolic activity in kidneys following AKI", "setting": "[5]; 20 mg/kg i.p. 18 h before AKI surgery, 24 h post-surgery", "value": "strongly inhibited"}, {"measurement": "SCoR2 activity in the kidney on drug diet", "setting": "[5]; [8]", "value": "potently inhibited"}, {"measurement": "Protection against AKI", "setting": "[1]; 20 mg/kg i.p. 18 h before surgery", "value": "does not protect against AKI"}, {"measurement": "Blood urea nitrogen (BUN) vs DMSO-treated mice", "setting": "[1]; [9]", "value": "the same"}, {"measurement": "Serum creatinine vs DMSO-treated mice", "setting": "[1]; [9]", "value": "the same"}, {"measurement": "Protection against AKI", "setting": "[1]; [8]", "value": "did not show protection against AKI"}]}
{"smiles": "NC(=O)C1=CN([C@@H]2O[C@H](COP(=O)(O)OP(=O)(O)OC[C@H]3O[C@@H](n4cnc5c(N)ncnc54)[C@H](OP(=O)(O)O)[C@@H]3O)[C@@H](O)[C@H]2O)C=CC1", "note": "[NADPH]", "values": [{"measurement": "Melting temperature (Tm) of SCoR2, compound alone", "setting": "[6]", "value": 51.4, "unit": "°C"}]}
{"smiles": "O=C1NC(=O)C2(N1)c1ccccc1-c1ccccc12", "note": "[compound 2]", "values": [{"measurement": "Inhibition of SCoR2 / potency at SCoR2 (in words)", "setting": "[7]", "value": "less potent"}]}
{"smiles": "CC(/C=C1\\SC(=S)N(CC(=O)O)C1=O)=C\\c1ccccc1", "note": "[epalrestat, reference compound]", "values": [{"measurement": "Inhibition of SCoR2 / potency at SCoR2 (in words)", "setting": "[7]", "value": "inhibit"}]}
